ChEMBL document CHEMBL1125920, “Synthesis and biological activity of 5-alkyl-1,7,8-trisubstituted-6-fluoroquinoline-3-carboxylic acids” (1991)
In brackets after ≈: the same amount, converted by molar mass.

Experiments:
[1] = MIC ratio measured as the mean MICs of gram-negative bacteria; type: functional
Procedure, shortened: (§1)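 Geometric mean of the MICs (µg/mL) over the Gram-negative or the Gram-positive strains of the 10-organism microtitration panel, calculated separately for each class.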

[2] = test system: Pseudomonas aeruginosa; test: Antibacterial activity was determined against gram negative organism, Pseudomonas aeruginosa (UI-18); type: functional
Procedure, shortened: (§2)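 MIC by standard microtitration against a panel of 10 representative Gram-negative and Gram-positive organisms; values reported in µg/mL.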

[3] = test system: Mus musculus; test: In vivo subcutaneous protective dose was determined in female charles river CD-1 mice infected with Escherichia coli (vogel); type: functional; conditions: sc, read-out: PD50
Procedure, shortened: (§3)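 Acute lethal systemic infection model in mice; drug given by subcutaneous injection; potency read out as median protective dose (PD50), in mg/kg.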

[4] = MIC ratio measured as the mean MICs of gram-positive bacteria; type: functional; procedure, shortened: as §1
[5] = test system: Staphylococcus aureus; test: Antibacterial activity was determined against gram positive organism, Staphylococcus aureus (UC76); type: functional; procedure, shortened: as §2
[6] = test system: Mus musculus; test: In vivo subcutaneous protective dose was determined in female charles river CD-1 mice infected with Streptococcus pneumoniae; type: functional; conditions: sc, read-out: PD50; procedure, shortened: as §3
[7] = test system: Mus musculus; test: In vivo oral protective dose was determined in female charles river CD-1 mice infected with Escherichia coli (vogel); type: functional; conditions: for ED50: Mus musculus, po, read-out: PD50
Procedure, shortened: (§4)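 Acute lethal systemic infection model in mice; drug given orally by gavage; potency read out as median protective dose (PD50), in mg/kg.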

[8] = test system: Klebsiella pneumoniae; test: Antibacterial activity was determined against gram negative organism, K. pneumoniae (MGH-2); type: functional; procedure, shortened: as §2
[9] = target: DNA gyrase (Escherichia coli) (UniProt P0AES6+P0AES4)
[10] = test system: Mus musculus; test: In vivo oral protective dose was determined in female charles river CD-1 mice infected with Streptococcus pneumoniae; type: functional; conditions: read-out: PD50; procedure, shortened: as §4
[11] = test system: Streptococcus pyogenes; test: Antibacterial activity was determined against gram positive organism, Streptococcus pyogenes (C203); type: functional; procedure, shortened: as §2
[12] = test system: Bacteria; test: Antibacterial activity was determined against gram negative organism, Providencia rettgeri. (M1771); type: functional; procedure, shortened: as §2
[13] = test system: Streptococcus pneumoniae; test: Antibacterial activity was determined against gram positive organism, Streptococcus pneumoniae (SV-1); type: functional; procedure, shortened: as §2
[14] = test system: Escherichia coli; test: Antibacterial activity was determined against gram negative organism, E. coli(vogel); type: functional; procedure, shortened: as §2
[15] = test system: Enterococcus faecalis; test: Antibacterial activity was determined against gram positive organism, Streptococcus faecalis (MGH-2); type: functional; procedure, shortened: as §2
[16] = test system: Enterobacter cloacae; test: Antibacterial activity against gram negative organism, […] (MA2646); type: functional
[17] = test system: Staphylococcus aureus; test: Antibacterial activity was determined against gram positive organism, Staphylococcus aureus (H228); type: functional; procedure, shortened: as §2

SMILES	Ratio [1]	MIC [2] [µg/mL]	ED50 [3] [mg/kg]	Ratio [4]	MIC [5] [µg/mL]	ED50 [6] [mg/kg]	ED50 [7] [mg/kg]	MIC [8] [µg/mL]	DNA cleavage [9] [µg/mL]	ED50 [10] [mg/kg]	MIC [11] [µg/mL]	MIC [12] [µg/mL]	MIC [13] [µg/mL]	MIC [14] [µg/mL]	MIC [15] [µg/mL]	MIC [16] [µg/mL]	MIC [17] [µg/mL]	PD50 [7] [mg/kg]
CCNCC1CCN(c2c(F)cc3c(=O)c(C(=O)O)cn(C4CC4)c3c2F)C1 (stereo not drawn) [PD-117558]	0.13	0.4 (≈ 1.02 µM)	1	0.025	0.013 (≈ 0.0332 µM)	2	4.2	0.1 (≈ 0.255 µM)	0.25	3.3	0.025 (≈ 0.0639 µM)	0.2 (≈ 0.511 µM)	–	–	–	–	–	–
Cc1c(F)c(N2CCNCC2)c(F)c2c1c(=O)c(C(=O)O)cn2C1CC1	0.043	0.2 (≈ 0.55 µM)	0.2	0.033	0.025 (≈ 0.0688 µM)	13.5	0.4	0.025 (≈ 0.0688 µM)	2.75	14	0.05 (≈ 0.138 µM)	0.05 (≈ 0.138 µM)	0.025 (≈ 0.0688 µM)	0.025 (≈ 0.0688 µM)	0.05 (≈ 0.138 µM)	0.025 (≈ 0.0688 µM)	0.025 (≈ 0.0688 µM)	–
Cc1c(F)c(N2CCNC(C)C2)c(F)c2c1c(=O)c(C(=O)O)cn2C1CC1 (stereo not drawn)	0.066	0.4 (≈ 1.06 µM)	0.4	0.033	0.013 (≈ 0.0344 µM)	11	0.75	0.05 (≈ 0.132 µM)	3	12	0.05 (≈ 0.132 µM)	0.1 (≈ 0.265 µM)	0.025 (≈ 0.0662 µM)	0.025 (≈ 0.0662 µM)	0.1 (≈ 0.265 µM)	0.025 (≈ 0.0662 µM)	0.025 (≈ 0.0662 µM)	–
Cc1c(F)c(N2CCNC(C)C2)cc2c1c(=O)c(C(=O)O)cn2C1CC1 (stereo not drawn) [GREPAFLOXACIN]	0.6	0.8 (≈ 2.23 µM)	0.5	2.07	0.025 (≈ 0.0696 µM)	8	1.5	0.05 (≈ 0.139 µM)	3.75	24	0.05 (≈ 0.139 µM)	0.2 (≈ 0.556 µM)	0.025 (≈ 0.0696 µM)	0.013 (≈ 0.0362 µM)	0.1 (≈ 0.278 µM)	0.025 (≈ 0.0696 µM)	0.1 (≈ 0.278 µM)	–
Cc1c(F)c(N2CCC(N)C2)c(F)c2c1c(=O)c(C(=O)O)cn2C1CC1 (stereo not drawn)	0.021	0.4 (≈ 1.1 µM)	0.5	0.0082	0.003 (≈ 0.00826 µM)	1.6	2	0.013 (≈ 0.0358 µM)	3	3	0.013 (≈ 0.0358 µM)	0.025 (≈ 0.0688 µM)	0.003 (≈ 0.00826 µM)	0.006 (≈ 0.0165 µM)	0.025 (≈ 0.0688 µM)	0.006 (≈ 0.0165 µM)	0.013 (≈ 0.0358 µM)	–
NC1CCN(c2cc3c(cc2F)c(=O)c(C(=O)O)cn3C2CC2)C1 (stereo not drawn)	0.057	0.2 (≈ 0.604 µM)	0.5	0.075	–	–	3.4	–	0.1	–	–	0.1 (≈ 0.302 µM)	0.1 (≈ 0.302 µM)	0.025 (≈ 0.0754 µM)	–	–	–	3.4
O=C(O)c1cn(C2CC2)c2c(F)c(N3CCNCC3)c(F)cc2c1=O	0.076	–	0.25	0.4	–	29	0.45	–	0.5	59	–	0.1 (≈ 0.286 µM)	–	–	–	0.05 (≈ 0.143 µM)	–	–
NC1CCN(c2c(F)cc3c(=O)c(C(=O)O)cn(C4CC4)c3c2F)C1 (stereo not drawn)	0.029	–	0.4	0.044	0.013 (≈ 0.0372 µM)	6	1	–	0.25	15	–	0.05 (≈ 0.143 µM)	0.05 (≈ 0.143 µM)	0.013 (≈ 0.0372 µM)	–	–	–	–
CC1CN(c2cc3c(cc2F)c(=O)c(C(=O)O)cn3C2CC2)CCN1 (stereo not drawn)	0.066	0.4 (≈ 1.16 µM)	0.4	0.23	0.1 (≈ 0.29 µM)	12	1	0.05 (≈ 0.145 µM)	–	39	0.2 (≈ 0.579 µM)	0.1 (≈ 0.29 µM)	0.2 (≈ 0.579 µM)	–	0.4 (≈ 1.16 µM)	–	0.4 (≈ 1.16 µM)	–
Cc1c(F)c(N2CCNCC2)cc2c1c(=O)c(C(=O)O)cn2C1CC1	0.044	0.2 (≈ 0.579 µM)	0.4	0.057	0.025 (≈ 0.0724 µM)	21	1.5	0.05 (≈ 0.145 µM)	0.3	100	0.1 (≈ 0.29 µM)	0.1 (≈ 0.29 µM)	0.05 (≈ 0.145 µM)	0.013 (≈ 0.0376 µM)	0.05 (≈ 0.145 µM)	0.013 (≈ 0.0376 µM)	0.1 (≈ 0.29 µM)	–
Cc1c(F)c(N2CCC(N)C2)cc2c1c(=O)c(C(=O)O)cn2C1CC1 (stereo not drawn)	0.087	0.4 (≈ 1.16 µM)	0.7	0.05	0.025 (≈ 0.0724 µM)	–	9.5	0.1 (≈ 0.29 µM)	0.38	–	0.025 (≈ 0.0724 µM)	0.1 (≈ 0.29 µM)	0.013 (≈ 0.0376 µM)	0.025 (≈ 0.0724 µM)	0.4 (≈ 1.16 µM)	0.05 (≈ 0.145 µM)	0.1 (≈ 0.29 µM)	–
Cc1c(F)c(N2CCC(C)(CN)C2)c(F)c2c1c(=O)c(C(=O)O)cn2C1CC1 (stereo not drawn)	0.13	0.8 (≈ 2.04 µM)	–	0.0053	0.003 (≈ 0.00766 µM)	–	–	0.1 (≈ 0.255 µM)	3.75	–	0.003 (≈ 0.00766 µM)	0.2 (≈ 0.511 µM)	0.003 (≈ 0.00766 µM)	0.05 (≈ 0.128 µM)	0.025 (≈ 0.0639 µM)	0.05 (≈ 0.128 µM)	0.006 (≈ 0.0153 µM)	–
Cc1c(F)c(N2CCNCC2)cc2c1c(=O)c(C(=O)O)cn2-c1ccc(F)cc1F	0.13	0.8 (≈ 1.92 µM)	–	0.076	0.025 (≈ 0.0599 µM)	–	–	0.1 (≈ 0.24 µM)	3	–	0.1 (≈ 0.24 µM)	0.2 (≈ 0.479 µM)	0.05 (≈ 0.12 µM)	0.05 (≈ 0.12 µM)	0.2 (≈ 0.479 µM)	0.05 (≈ 0.12 µM)	0.1 (≈ 0.24 µM)	–
CCNCC1CCN(c2c(F)c(C)c3c(=O)c(C(=O)O)cn(C4CC4)c3c2F)C1 (stereo not drawn)	0.15	0.8 (≈ 1.97 µM)	3	0.0071	0.003 (≈ 0.0074 µM)	1.6	14	0.1 (≈ 0.247 µM)	3	2.8	0.006 (≈ 0.0148 µM)	0.2 (≈ 0.493 µM)	0.003 (≈ 0.0074 µM)	0.05 (≈ 0.123 µM)	0.025 (≈ 0.0617 µM)	0.1 (≈ 0.247 µM)	0.013 (≈ 0.0321 µM)	–
O=C(O)c1cn(C2CC2)c2c(Cl)c(N3CCNCC3)c(F)cc2c1=O	0.066	0.4 (≈ 1.09 µM)	–	0.13	0.05 (≈ 0.137 µM)	–	–	0.05 (≈ 0.137 µM)	0.5	–	0.2 (≈ 0.547 µM)	0.1 (≈ 0.273 µM)	0.1 (≈ 0.273 µM)	0.025 (≈ 0.0683 µM)	0.4 (≈ 1.09 µM)	0.025 (≈ 0.0683 µM)	0.1 (≈ 0.273 µM)	–
CCn1cc(C(=O)O)c(=O)c2cc(F)c(N3CCNCC3)c(F)c21	0.17	0.8 (≈ 2.37 µM)	–	0.27	0.4 (≈ 1.19 µM)	–	–	0.1 (≈ 0.296 µM)	2.5	–	3.1 (≈ 9.19 µM)	0.2 (≈ 0.593 µM)	3.1 (≈ 9.19 µM)	0.1 (≈ 0.296 µM)	1.6 (≈ 4.74 µM)	0.1 (≈ 0.296 µM)	1.6 (≈ 4.74 µM)	–
O=C(O)c1cn(C2CC2)c2cc(N3CCNCC3)c(F)cc2c1=O [CIPROFLOXACIN]	–	0.4 (≈ 1.21 µM)	0.25	–	0.2 (≈ 0.604 µM)	19	1	–	–	100	0.8 (≈ 2.41 µM)	0.05 (≈ 0.151 µM)	–	–	0.8 (≈ 2.41 µM)	–	–	–
CCn1cc(C(=O)O)c(=O)c2c(C)c(F)c(N3CC(C)NC(C)C3)cc21 (stereo not drawn)	0.79	3.1 (≈ 8.58 µM)	–	1.2	0.2 (≈ 0.553 µM)	–	–	0.8 (≈ 2.21 µM)	8.8	–	3.1 (≈ 8.58 µM)	1.6 (≈ 4.43 µM)	1.6 (≈ 4.43 µM)	0.2 (≈ 0.553 µM)	1.6 (≈ 4.43 µM)	0.4 (≈ 1.11 µM)	1.6 (≈ 4.43 µM)	–
Cc1c(F)c(N2CCNC(C)C2)cc2c1c(=O)c(C(=O)O)cn2-c1ccc(F)cc1F (stereo not drawn)	0.4	1.6 (≈ 3.71 µM)	–	0.087	0.025 (≈ 0.0579 µM)	–	–	0.4 (≈ 0.927 µM)	1.75	–	0.1 (≈ 0.232 µM)	0.8 (≈ 1.85 µM)	0.05 (≈ 0.116 µM)	0.1 (≈ 0.232 µM)	0.4 (≈ 0.927 µM)	0.2 (≈ 0.464 µM)	0.1 (≈ 0.232 µM)	–
Cc1c(F)c(N2CCC(N)C2)c(Cl)c2c1c(=O)c(C(=O)O)cn2C1CC1 (stereo not drawn)	0.05	0.2 (≈ 0.527 µM)	–	0.029	0.013 (≈ 0.0342 µM)	–	–	0.05 (≈ 0.132 µM)	0.3	–	0.05 (≈ 0.132 µM)	0.05 (≈ 0.132 µM)	0.025 (≈ 0.0658 µM)	0.013 (≈ 0.0342 µM)	0.05 (≈ 0.132 µM)	0.05 (≈ 0.132 µM)	0.025 (≈ 0.0658 µM)	–
